Assay results published in ChEMBL document CHEMBL1151434 (Antimicrob Agents Chemother, 2007).
In brackets after ≈: the same amount, converted by molar mass.

What was measured:
Chlamydia psittaci 6BC = experiment: Antibacterial activity against 0.01 MOI wild type Chlamydia psittaci 6BC BCRB infected in mouse L2 cells treated 2 hrs after infection measured on day 7 by plaque assay; format: functional
Outline: (§1)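 Susceptibility measured in a plaque assay on confluent mouse fibroblast L2 cell monolayers in 60-mm dishes. The inoculum was 10^5 chlamydial PFU, equal to an MOI of 0.01. MIC was taken as the drug concentration that inhibited development of these 10^5 PFU.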

Chlamydia trachomatis [1] = experiment: Antibacterial activity against 0.01 MOI wild type Chlamydia trachomatis L2/LGV/434/Bu infected in mouse L2 cells treated 2 hrs after infection measured on day 7 by plaque assay; format: functional; outline: as §1
Chlamydia trachomatis [2] = experiment: Antibacterial activity against azithromycin-tolerant 0.01 MOI Chlamydia trachomatis L2AZM#23 harboring mutation in bacterial ribosomal protein L4 infected in mouse L2 cells treated 2 hrs after infection measured on day 7 by plaque assay; format: functional; outline: as §1
Chlamydia trachomatis [3] = experiment: Antibacterial activity against azithromycin-tolerant 0.01 MOI Chlamydia trachomatis L2AZM#31 harboring mutation in bacterial ribosomal protein L4 infected in mouse L2 cells treated 2 hrs after infection measured on day 7 by plaque assay; format: functional; outline: as §1
[4] = Biodistribution in healthy human epithelial lining fluid assessed as drug accumulation at 500 mg; format: ADME, organism-based; conditions: in vivo

Row | Compound | MIC (Chlamydia psittaci 6BC) | MIC (Chlamydia trachomatis [1]) | MIC (Chlamydia trachomatis [2]) | MIC (Chlamydia trachomatis [3]) | Drug uptake [4]
1 | CCC[C@@H]1C[C@@H](C(=O)N[C@@H]([C@H]2O[C@H](SC)[C@H](O)[C@@H](O)[C@H]2O)[C@H](C)Cl)N(C)C1 [CLINDAMYCIN] | 0.4 µg/mL (≈ 0.941 µM) | 0.125 µg/mL (≈ 0.294 µM) | 0.5 µg/mL (≈ 1.18 µM) | 0.5 µg/mL (≈ 1.18 µM) | –
2 | SPIRAMYCIN | 1 µg/mL | 0.8 µg/mL | 4 µg/mL | 4 µg/mL | –
3 | CC[C@H]1OC(=O)[C@H](C)[C@@H](O[C@H]2C[C@@](C)(OC)[C@@H](O)[C@H](C)O2)[C@H](C)[C@@H](O[C@@H]2O[C@H](C)C[C@H](N(C)C)[C@H]2O)[C@](C)(O)C[C@@H](C)CN(C)[C@H](C)[C@@H](O)[C@]1(C)O [AZITHROMYCIN] | 0.1 µg/mL (≈ 0.134 µM) | 0.1 µg/mL (≈ 0.134 µM) | 0.8 µg/mL (≈ 1.07 µM) | 0.8 µg/mL (≈ 1.07 µM) | 2 µg/mL
4 | CO[C@@H]1[C@@H](O[C@@H]2O[C@H](C)[C@@H](O[C@H]3C[C@@](C)(O)[C@@H](OC(=O)CC(C)C)[C@H](C)O3)[C@H](N(C)C)[C@H]2O)[C@@H](CC=O)C[C@@H](C)[C@@H](O)/C=C/C=C/C[C@@H](C)OC(=O)C[C@H]1OC(C)=O [JOSAMYCIN] | 0.05 µg/mL (≈ 0.0604 µM) | 0.05 µg/mL (≈ 0.0604 µM) | 0.2 µg/mL (≈ 0.242 µM) | 0.2 µg/mL (≈ 0.242 µM) | –
5 | O=C(N[C@H](CO)[C@H](O)c1ccc([N+](=O)[O-])cc1)C(Cl)Cl [CHLORAMPHENICOL] | – | 0.4 µg/mL (≈ 1.24 µM) | 0.4 µg/mL (≈ 1.24 µM) | 0.4 µg/mL (≈ 1.24 µM) | –
6 | CC[C@H]1OC(=O)[C@H](C)[C@@H](O[C@H]2C[C@@](C)(OC)[C@@H](O)[C@H](C)O2)[C@H](C)[C@@H](O[C@@H]2O[C@H](C)C[C@H](N(C)C)[C@H]2O)[C@](C)(O)C[C@@H](C)C(=O)[C@H](C)[C@@H](O)[C@]1(C)O [ERYTHROMYCIN] | 0.2 µg/mL (≈ 0.273 µM) | 0.2 µg/mL (≈ 0.273 µM) | 0.8 µg/mL (≈ 1.09 µM) | 0.8 µg/mL (≈ 1.09 µM) | –
